Measured values published in ChEMBL document CHEMBL1140109, “Discovery of inhibitors of Escherichia coli methionine aminopeptidase with the Fe(II)-form selectivity and antibacterial activity” (J Med Chem, 2008).
Converted amounts (≈) assume the structure as drawn. The source made the active and inactive calls. No cut-off for these calls is given here.

Columns and labels:
Escherichia coli [1] = experiment: Antibacterial activity against Escherichia coli D22; format: functional, organism-based
Outline: (§1)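 Exponential-phase culture at 0.5 McFarland diluted 1000-fold in Mueller Hinton medium with 100 mM Tris pH 7.5, mixed with inhibitor at increasing concentrations plus resazurin (110 µM final). Fluorescence (ex 530/em 590) read every 5 min for 10 h at 37°C.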

Priestia megaterium = experiment: Antibacterial activity against Bacillus megaterium; format: functional, organism-based; outline: as §1
[2] = Inhibition of Escherichia coli BL21(DE3) methionine aminopeptidase in presence of Co(II) metal ions
Outline: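 Recombinant E. coli MetAP apoenzyme purified from BL21(DE3) cells, used at 500 nM and activated with 10 μM CoCl2. Buffer was 50 mM MOPS pH 7.0 with 200 μM Met-AMC substrate, at room temperature. AMC release was read by fluorescence (ex 360/em 460 nm) across serially diluted inhibitor. IC50 came from non-linear fitting of percent inhibition.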

[3] = Inhibition of Escherichia coli BL21(DE3) methionine aminopeptidase in presence of Mn(II) metal ions
Outline: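 E. coli MetAP apoenzyme, recombinant from BL21(DE3), at 500 nM and metallated with 20 μM MnCl2. Contained 50 mM MOPS pH 7.0 and 200 μM Met-AMC, at room temperature. IC50 was derived by non-linear fit of percent inhibition versus concentration.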

Escherichia coli [4] = experiment: Antibacterial activity against Escherichia coli AS19; format: functional, organism-based
Outline: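 AS19 culture at 0.5 McFarland, exponential phase, diluted 1000-fold in Mueller Hinton medium containing 100 mM Tris pH 7.5, exposed to increasing inhibitor concentrations […]. Growth followed by absorbance at 600 nm every 5 min for 10 h at 37°C.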

[5] = Inhibition of Escherichia coli BL21(DE3) methionine aminopeptidase in presence of Fe(II) metal ions
Outline: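 Purified BL21(DE3)-expressed E. coli MetAP apoenzyme at 500 nM, activated with 50 μM FeCl2 plus 100 μM ascorbic acid. Buffer was 50 mM MOPS pH 7.0 with 200 μM Met-AMC, at room temperature. Hydrolysis was followed by fluorescence (ex 360/em 460 nm) at serially diluted inhibitor concentrations. IC50 was obtained by non-linear curve fit of percent inhibition.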

Bacillus subtilis = experiment: Antibacterial activity against Bacillus subtilis; format: functional, organism-based; outline: as §1
[6] = system: Escherichia coli BL21(DE3); experiment: Inhibition of Escherichia coli BL21(DE3) methionine aminopeptidase up to 100 uM in presence of Mn(II) metal ions
Outline: (§2)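 Purified apoenzyme (500 nM) in 50 mM MOPS pH 7.0 with 200 µM Met-AMC, activated by 50 µM FeCl2 plus 100 µM ascorbic acid (Fe), 10 µM CoCl2 (Co) or 20 µM MnCl2 (Mn), with serially diluted inhibitor. AMC release read by fluorescence (ex 360/em 460) at room temperature. IC50 from non-linear fit of percent inhibition versus concentration.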

[7] = system: Escherichia coli BL21(DE3); experiment: Inhibition of Escherichia coli BL21(DE3) methionine aminopeptidase up to 100 uM in presence of Co(II) metal ions; outline: as §2
[8] = system: Escherichia coli BL21(DE3); experiment: Inhibition of Escherichia coli BL21(DE3) methionine aminopeptidase up to 100 uM in presence of Fe(II) metal ions; outline: as §2
Escherichia coli [9] = experiment: Antibacterial activity against Escherichia coli ATCC 25922; format: functional, organism-based
Outline: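 Wild-type strain grown to exponential phase (0.5 McFarland), diluted 1000-fold in Tris-free Mueller Hinton medium, incubated with increasing inhibitor concentrations and 110 µM resazurin. Fluorescence (ex 530/em 590) monitored 10 h at 37°C at 5-min intervals.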

Cc1nc(C(=O)NC2CC2)c(-c2ccc(O)c(O)c2)s1
IC50 (Escherichia coli [1]): 167 µM
MIC (Escherichia coli [1]): 103 µg/mL (≈ 355 µM)
IC50 (Priestia megaterium): 75.5 µM
MIC (Priestia megaterium): 62 µg/mL (≈ 214 µM)
IC50 [2]: 92.3 µM
IC50 [3]: 100 µM
IC50 (Escherichia coli [4]): 125 µM
MIC (Escherichia coli [4]): 138 µg/mL (≈ 475 µM)
IC50 [5]: 11.1 µM
IC50 (Bacillus subtilis): 113 µM
MIC (Bacillus subtilis): 51 µg/mL (≈ 176 µM)

O=C(NC1CC1)c1ccc(-c2ccc(O)c(O)c2)s1
IC50 (Escherichia coli [1]): 238 µM
MIC (Escherichia coli [1]): 105 µg/mL (≈ 381 µM)
IC50 (Priestia megaterium): 133 µM
MIC (Priestia megaterium): 85 µg/mL (≈ 309 µM)
IC50 [2]: 28.5 µM
IC50 [3]: 34 µM
IC50 (Escherichia coli [4]): 110 µM
MIC (Escherichia coli [4]): 78 µg/mL (≈ 283 µM)
IC50 [5]: 23.8 µM
IC50 (Bacillus subtilis): 211 µM
MIC (Bacillus subtilis): 122 µg/mL (≈ 443 µM)

Oc1ccc(-c2cc(Cl)sc2Cl)cc1O
IC50 (Escherichia coli [1]): 7.3 µM
MIC (Escherichia coli [1]): 2 µg/mL (≈ 7.66 µM)
IC50 (Priestia megaterium): 5 µM
MIC (Priestia megaterium): 1 µg/mL (≈ 3.83 µM)
IC50 [2]: 62.4 µM
IC50 [3]: 48.6 µM
IC50 (Escherichia coli [4]): 6.1 µM
MIC (Escherichia coli [4]): 3 µg/mL (≈ 11.5 µM)
IC50 [5]: 20.2 µM
IC50 (Bacillus subtilis): 6 µM
MIC (Bacillus subtilis): 2 µg/mL (≈ 7.66 µM)

Cc1sc(C)c(-c2ccc(O)c(O)c2)c1Br
IC50 (Escherichia coli [1]): 7.7 µM
MIC (Escherichia coli [1]): 9 µg/mL (≈ 30.1 µM)
IC50 (Priestia megaterium): 17.5 µM
MIC (Priestia megaterium): 10 µg/mL (≈ 33.4 µM)
IC50 [2]: 2.4 µM
IC50 [3]: 2.1 µM
IC50 (Escherichia coli [4]): 10.8 µM
MIC (Escherichia coli [4]): 5 µg/mL (≈ 16.7 µM)
IC50 [5]: 3.1 µM
IC50 (Bacillus subtilis): 12.8 µM
MIC (Bacillus subtilis): 8 µg/mL (≈ 26.7 µM)

Cc1nc(-c2ccc(O)cc2O)cs1
Activity [6]: inactive
IC50 (Escherichia coli [4]): 95.9 µM
Activity [7]: inactive
Activity [8]: inactive

CCc1ccsc1-c1ccc(O)c(O)c1
IC50 (Escherichia coli [1]): 11.8 µM
MIC (Escherichia coli [1]): 6 µg/mL (≈ 27.2 µM)
IC50 (Priestia megaterium): 27.8 µM
MIC (Priestia megaterium): 11 µg/mL (≈ 49.9 µM)
IC50 [2]: 62.6 µM
IC50 (Escherichia coli [4]): 15.4 µM
MIC (Escherichia coli [4]): 5 µg/mL (≈ 22.7 µM)
IC50 [5]: 12.9 µM
IC50 (Bacillus subtilis): 21.8 µM
MIC (Bacillus subtilis): 7 µg/mL (≈ 31.8 µM)

CCCCc1ccsc1-c1ccc(O)c(O)c1
IC50 (Escherichia coli [1]): 13.5 µM
MIC (Escherichia coli [1]): 5 µg/mL (≈ 20.1 µM)
IC50 (Priestia megaterium): 7.6 µM
MIC (Priestia megaterium): 3 µg/mL (≈ 12.1 µM)
IC50 [2]: > 100 µM
IC50 [3]: 48.2 µM
IC50 (Escherichia coli [4]): 12.4 µM
MIC (Escherichia coli [4]): 5 µg/mL (≈ 20.1 µM)
IC50 [5]: 9.2 µM
IC50 (Bacillus subtilis): 7.8 µM
MIC (Bacillus subtilis): 3 µg/mL (≈ 12.1 µM)

Nc1nc(-c2ccc(O)c(O)c2)cs1
IC50 (Escherichia coli [1]): 39.9 µM
MIC (Escherichia coli [1]): 11 µg/mL (≈ 52.8 µM)
IC50 (Priestia megaterium): 36.9 µM
MIC (Priestia megaterium): 26 µg/mL (≈ 125 µM)
IC50 [2]: > 100 µM
IC50 [3]: > 100 µM
IC50 (Escherichia coli [4]): 145 µM
MIC (Escherichia coli [4]): 39 µg/mL (≈ 187 µM)
IC50 [5]: 6.6 µM
IC50 (Bacillus subtilis): 28.6 µM
MIC (Bacillus subtilis): 13 µg/mL (≈ 62.4 µM)

Cc1nc(-c2ccc(O)c(C(N)=O)c2)cs1
Activity [6]: inactive
IC50 (Escherichia coli [4]): 125 µM
Activity [7]: inactive
Activity [8]: inactive

CC(=O)Nc1ccc(-c2csc(C)n2)cc1[N+](=O)[O-]
Activity [6]: inactive
IC50 (Escherichia coli [4]): 63.3 µM
Activity [7]: inactive
Activity [8]: inactive

Cc1ccc(-c2ccc(O)c(O)c2)s1
IC50 (Escherichia coli [1]): 39.1 µM
MIC (Escherichia coli [1]): 18 µg/mL (≈ 87.3 µM)
IC50 (Priestia megaterium): 26 µM
MIC (Priestia megaterium): 10 µg/mL (≈ 48.5 µM)
IC50 [2]: 51.5 µM
IC50 [3]: 28 µM
IC50 (Escherichia coli [4]): 87.7 µM
MIC (Escherichia coli [4]): 60 µg/mL (≈ 291 µM)
IC50 [5]: 32.7 µM
IC50 (Bacillus subtilis): 25.1 µM
MIC (Bacillus subtilis): 10 µg/mL (≈ 48.5 µM)

CCCc1ccsc1-c1ccc(O)c(O)c1
IC50 (Escherichia coli [1]): 43 µM
MIC (Escherichia coli [1]): 19 µg/mL (≈ 81.1 µM)
IC50 (Priestia megaterium): 15.5 µM
MIC (Priestia megaterium): 6 µg/mL (≈ 25.6 µM)
IC50 [2]: 100 µM
IC50 [3]: 34.3 µM
IC50 (Escherichia coli [4]): 15.5 µM
MIC (Escherichia coli [4]): 4 µg/mL (≈ 17.1 µM)
IC50 [5]: 14 µM
IC50 (Bacillus subtilis): 14.9 µM
MIC (Bacillus subtilis): 4 µg/mL (≈ 17.1 µM)

Cc1nc(-c2ccc(N)c([N+](=O)[O-])c2)cs1
Activity [6]: inactive
IC50 (Escherichia coli [4]): 204 µM
Activity [7]: inactive
Activity [8]: inactive

Cc1nc(-c2ccc(O)c(O)c2)cs1
IC50 (Escherichia coli [9]): 281 µM
IC50 (Escherichia coli [1]): 5.6 µM
MIC (Escherichia coli [1]): 4 µg/mL (≈ 19.3 µM)
IC50 (Priestia megaterium): 69.8 µM
MIC (Priestia megaterium): 73 µg/mL (≈ 352 µM)
IC50 [2]: > 100 µM
IC50 [3]: > 100 µM
IC50 (Escherichia coli [4]): 117 µM
MIC (Escherichia coli [4]): 91 µg/mL (≈ 439 µM)
IC50 [5]: 13 µM
IC50 (Bacillus subtilis): 67 µM
MIC (Bacillus subtilis): 41 µg/mL (≈ 198 µM)
